Each structure is given as a SMILES string.

The test addresses T1, Substance-K receptor (Homo sapiens, UniProt P21452).
T1 sequence (P21452 whole entry): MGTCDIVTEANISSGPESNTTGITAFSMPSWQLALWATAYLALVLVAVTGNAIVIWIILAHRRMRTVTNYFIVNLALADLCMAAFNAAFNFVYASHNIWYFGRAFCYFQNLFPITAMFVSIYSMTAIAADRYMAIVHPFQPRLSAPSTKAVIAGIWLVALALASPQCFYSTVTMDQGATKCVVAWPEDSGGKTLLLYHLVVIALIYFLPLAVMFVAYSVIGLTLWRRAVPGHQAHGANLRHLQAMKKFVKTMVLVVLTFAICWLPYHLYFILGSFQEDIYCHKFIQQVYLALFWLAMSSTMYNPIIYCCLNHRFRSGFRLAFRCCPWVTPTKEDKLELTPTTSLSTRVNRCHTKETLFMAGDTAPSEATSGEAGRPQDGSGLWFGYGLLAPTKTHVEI
In words: In vitro binding affinity for Tachykinin receptor 2 of human-CHO cells using 125 I-NKA radioligand. It is filed as cell-based. Put shortly: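 Whole CHO cells stably expressing recombinant human NK2 receptor (3×10^5 per well) incubated 20 min at room temperature with 0.05 nM [125I]-NKA (2200 Ci/mmol) and a range of test concentrations in 20 mM HEPES pH 7.4 with 2 mM MnSO4 and 6 mM MgCl2. Nonspecific binding defined with 50 nM NKA. Rapid filtration, four ice-cold Tricine washes, scintillation counting; triplicate samples.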
Compound `CN(C(=O)c1cc(C(F)(F)F)cc(C(F)(F)F)c1)[C@@H](/C=C/C(=O)N[C@@H]1CCCCNC1=O)Cc1cc(Cl)c(Cl)s1` yielded an IC50 of 0.017 µM. Then `CN(C(=O)c1cc(C(F)(F)F)cc(C(F)(F)F)c1)[C@@H](/C=C/C(=O)NC1(C(N)=O)CCCCC1)Cc1ccc(Cl)cc1`, with 0.066 µM; and `CN(C(=O)c1cc(C(F)(F)F)cc(C(F)(F)F)c1)[C@@H](/C=C/C(=O)N[C@@H]1CCCCNC1=O)Cc1cc(Br)c(Br)s1`, with 0.026 µM; and `CN(C(=O)c1cc(C(F)(F)F)cc(C(F)(F)F)c1)[C@@H](/C=C/C(=O)N[C@@H]1CCCCNC1=O)Cc1ccc(Cl)c(Cl)c1` [DNK333], with 0.0055 µM. Take `CN(C(=O)c1cc(C(F)(F)F)cc(C(F)(F)F)c1)N(CCC(=O)N[C@@H]1CCCCNC1=O)Cc1ccc(Cl)c(Cl)c1`: the IC50 came out at 0.0055 µM. Then `CN(C(=O)c1cc(C(F)(F)F)cc(C(F)(F)F)c1)N(CCC(=O)N[C@@H]1CCCCNC1=O)Cc1cc(Br)c(Br)s1`, with 0.0195 µM; and `CN(C(=O)c1cc(C(F)(F)F)cc(C(F)(F)F)c1)N(CCC(=O)N[C@@H]1CCCCNC1=O)Cc1ccc2ccccc2c1`, with 0.055 µM; and `CN(C(=O)c1cc(C(F)(F)F)cc(C(F)(F)F)c1)[C@@H](/C=C/C(=O)NC1CCCCCC1)Cc1ccc(Cl)cc1`, with 0.203 µM. `CN(C(=O)c1cc(C(F)(F)F)cc(C(F)(F)F)c1)[C@@H](/C=C/C(=O)N[C@@H]1CCCCNC1=O)Cc1ccc2ccccc2c1` gave an IC50 of 0.06 µM. The figure for `CN(C(=O)c1cc(C(F)(F)F)cc(C(F)(F)F)c1)[C@@H](/C=C/C(=O)N[C@@H]1CCCCNC1=O)Cc1cn(C)c2ccccc12` is 0.024 µM.

For the origin of these results see ChEMBL document CHEMBL1133863, “Dual neurokinin NK(1)/NK(2) antagonists: N-[(R,R)-(E)-1-arylmethyl-3-(2-oxo-azepan-3-yl)carbamoyl]allyl-N-methyl-3,5-bis(trifluoromethyl)benzamides and 3-[N'-3,5-bis(trifluoromethyl)benzoyl-N-arylmethyl-N'-methylhydrazino]-N-[(R)-2-oxo-azepan-3-yl]propionamides” (Bioorg Med Chem Lett, 2001).
